Among the data in ChEMBL document CHEMBL3585248, “Amorfrutins Are Natural PPARγ Agonists with Potent Anti-inflammatory Properties” (J Nat Prod, 2015) are IC50, Activity and inhibition values, retold here.

Activity calls are given as the source filed them. The rule behind the calls is not given here.

For data set [1], the system named is HT-29. Briefly: Cytotoxicity against human HT-29 cells assessed as reduction in cell viability after 54 hrs by CytoTox-Glo assay. The settings on record: HT-29, 54 h.
For data set [2], the system named is HT-29. Nature of the data set: Cytotoxicity against human HT-29 cells assessed as cell viability up to 5 uM after 54 hrs by CytoTox-Glo assay. The class given is cell-based. Particulars: ht-29, 54 h.
For data set [3], the system named is HT-29. Nature of the data set: Cytotoxicity against human HT-29 cells assessed as cell viability at 10 uM after 54 hrs by CytoTox-Glo assay. The settings on record: ht-29, 54 h. Type of data set: cell-based.
In data set [4] the target is T1, Peroxisome proliferator-activated receptor gamma (Homo sapiens) (UniProt P37231).
T1 sequence (whole entry): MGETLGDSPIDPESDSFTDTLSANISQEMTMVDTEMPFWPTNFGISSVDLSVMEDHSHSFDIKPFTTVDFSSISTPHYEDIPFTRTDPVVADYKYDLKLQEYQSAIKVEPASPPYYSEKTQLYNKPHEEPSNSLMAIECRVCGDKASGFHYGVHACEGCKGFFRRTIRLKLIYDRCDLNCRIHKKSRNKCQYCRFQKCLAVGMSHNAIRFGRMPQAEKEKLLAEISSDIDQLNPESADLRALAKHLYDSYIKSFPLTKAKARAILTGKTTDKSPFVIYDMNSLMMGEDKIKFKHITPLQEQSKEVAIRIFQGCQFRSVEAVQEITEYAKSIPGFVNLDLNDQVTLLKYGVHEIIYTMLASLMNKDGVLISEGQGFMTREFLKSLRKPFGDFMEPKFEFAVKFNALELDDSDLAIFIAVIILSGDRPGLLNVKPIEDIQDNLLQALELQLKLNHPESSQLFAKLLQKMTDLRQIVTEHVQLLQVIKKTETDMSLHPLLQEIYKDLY
Briefly: Agonist activity at PPARgamma in human HT29 cells assessed as reduction in TNFalpha-induced GROalpha gene expression in PPARgamma knockdown human HT29 cells at 10 uM after 48 hrs by real-time qPCR analysis. Type of data set: cell-based. Particulars: HT-29. In short, it runs like this: (§1)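 PPARγ knocked down in HT-29 cells by transfection with 30 nM siRNA, with negative-control siRNA alongside. Cells then given 10 μM compound for 48 h and 1 ng/mL TNF-α for 6 h. Marker mRNA measured by SYBR Green qPCR, normalized to GAPDH by 2−ΔΔCt. Biological triplicates.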

Data set [5] deals with T1, Peroxisome proliferator-activated receptor gamma (Homo sapiens). Briefly: Agonist activity at PPARgamma in human HT29 cells assessed as reduction in TNFalpha-induced MIP3alpha gene expression at 10 uM after 48 hrs by real-time qPCR analysis. The class given is cell-based. Particulars: HT-29. An outline of the steps:
(§2)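 HT-29 cells pretreated 48 h with 10 μM compound in 0.1% DMSO, then stimulated 6 h with 1 ng/mL TNF-α. Total RNA isolated with DNase digestion, reverse-transcribed, then SYBR Green qPCR run for 40 cycles. Expression normalized to GAPDH by 2−ΔΔCt and reported relative to DMSO-treated cells. Biological triplicates, mean ± SD; one-way ANOVA with Dunnett's test.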
(In general: In qPCR the cycle at which signal appears reflects the starting amount.)

Data set [6] shares this target. Nature of the data set: Agonist activity at PPARgamma in human HT29 cells assessed as reduction in TNFalpha-induced MIP3alpha gene expression in PPARgamma knockdown human HT29 cells at 10 uM after 48 hrs by real-time qPCR analysis. Type of data set: cell-based. The settings on record: HT-29. In short, it runs like this:
as §1

The target is the same in data set [7]. Briefly: Agonist activity at PPARgamma in human HT29 cells assessed as reduction in TNFalpha-induced COX2 gene expression at 10 uM after 48 hrs by real-time qPCR analysis. Type of data set: cell-based. The settings on record: HT-29. An outline of the steps: as §2
Data set [8] shares this target. Nature of the data set: Agonist activity at PPARgamma in human HT29 cells assessed as reduction in TNFalpha-induced IL8 gene expression in PPARgamma knockdown human HT29 cells at 10 uM after 48 hrs by real-time qPCR analysis. Type of data set: cell-based. Particulars: HT-29. An outline of the steps:
as §1

Data set [9] has the same target. Briefly: Agonist activity at PPARgamma in human HT29 cells assessed as reduction in TNFalpha-induced GROgamma gene expression at 10 uM after 48 hrs by real-time qPCR analysis. The class given is cell-based. Particulars: HT-29. In short, it runs like this:
as §2

For data set [10] the target is unchanged. Briefly: Agonist activity at PPARgamma in human HT29 cells assessed as reduction in TNFalpha-induced GROalpha gene expression at 10 uM after 48 hrs by real-time qPCR analysis. Type of data set: cell-based. Particulars: HT-29. In short, it runs like this:
as §2

For data set [11] the target is unchanged. Nature of the data set: Agonist activity at PPARgamma in human HT29 cells assessed as reduction in TNFalpha-induced IL-1beta gene expression at 10 uM after 48 hrs by real-time qPCR analysis. Type of data set: cell-based. The settings on record: HT-29. An outline of the steps:
as §2

For data set [12] the target is unchanged. Nature of the data set: Agonist activity at PPARgamma in human HT29 cells assessed as reduction in TNFalpha-induced COX2 gene expression in PPARgamma knockdown human HT29 cells at 10 uM after 48 hrs by real-time qPCR analysis. The class given is cell-based. Particulars: HT-29. An outline of the steps: as §1
For data set [13] the target is unchanged. Nature of the data set: Agonist activity at PPARgamma in human HT29 cells assessed as reduction in TNFalpha-induced IL8 gene expression at 10 uM after 48 hrs by real-time qPCR analysis. Type of data set: cell-based. Particulars: HT-29. An outline of the steps:
as §2

For data set [14] the target is unchanged. Nature of the data set: Agonist activity at PPARgamma in human HT29 cells assessed as reduction in TNFalpha-induced GRO-alpha gene expression in at 10 uM after 48 hrs by ELISA. Type of data set: cell-based. The settings on record: HT-29. An outline of the steps: (§3)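 HT-29 cells in DMEM-F12 with 5% FBS, seeded a day ahead; 10 μM compound or 0.1% DMSO control for 48 h, then 1 ng/mL TNF-α for 6 h. Culture supernatants centrifuged at 4 °C, stored at −80 °C. Secreted MIP-3α/CCL20, IL-8 and GRO-α quantified by ELISA. Mean ± SD; compared with TNF-α alone.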
(In an ELISA, binding on a coated surface is turned into a signal by an enzyme label.)

Data set [15] shares this target. Nature of the data set: Agonist activity at PPARgamma in human HT29 cells assessed as reduction in TNFalpha-induced MIP3alpha gene expression in at 10 uM after 48 hrs by ELISA. The class given is cell-based. The settings on record: HT-29. In short, it runs like this:
as §3

Data set [16] shares this target. Nature of the data set: Agonist activity at PPARgamma in human HT29 cells assessed as reduction in TNFalpha-induced IL8 gene expression in at 10 uM after 48 hrs by ELISA. Type of data set: cell-based. The settings on record: HT-29. In short, it runs like this:
as §3

The IC50 is the midpoint of a concentration-inhibition curve. `COc1cc(CCc2ccccc2)c(C(=O)O)c(O)c1C/C=C(\C)CCC=C(C)C`: in [1], the IC50 is 30.5 µM. Further, the Activity entry in data set [2] is listed as “Non-toxic”.
As for `COc1cc(CCc2ccccc2)c(C(=O)O)c(O)c1CC=C(C)C` [AMORFRUTIN A], in data set [3], the Activity entry was “Non-toxic”. The inhibition entry in data set [4], in data set [8], in data set [9] and in data set [11] was “inactive” each time. Besides, the inhibition result in data set [5], in [6], in data set [7], in data set [10], in [12] and in data set [13] was “Active” throughout. For the same compound, the half-inhibitory concentration (IC50) in data set [1] was 50.8 µM. Besides, the outcome in data set [14], in data set [15] and in data set [16] was Active.
